The values below come from ChEMBL document CHEMBL4477211, “Synthesis and Investigation of Tetrahydro-β-carboline Derivatives as Inhibitors of the Breast Cancer Resistance Protein (ABCG2)” (J Med Chem, 2016).

Data set [1] has as its target T1, Broad substrate specificity ATP-binding cassette transporter ABCG2 (Homo sapiens, UniProt Q9UNQ0).
T1 sequence (Q9UNQ0 whole entry): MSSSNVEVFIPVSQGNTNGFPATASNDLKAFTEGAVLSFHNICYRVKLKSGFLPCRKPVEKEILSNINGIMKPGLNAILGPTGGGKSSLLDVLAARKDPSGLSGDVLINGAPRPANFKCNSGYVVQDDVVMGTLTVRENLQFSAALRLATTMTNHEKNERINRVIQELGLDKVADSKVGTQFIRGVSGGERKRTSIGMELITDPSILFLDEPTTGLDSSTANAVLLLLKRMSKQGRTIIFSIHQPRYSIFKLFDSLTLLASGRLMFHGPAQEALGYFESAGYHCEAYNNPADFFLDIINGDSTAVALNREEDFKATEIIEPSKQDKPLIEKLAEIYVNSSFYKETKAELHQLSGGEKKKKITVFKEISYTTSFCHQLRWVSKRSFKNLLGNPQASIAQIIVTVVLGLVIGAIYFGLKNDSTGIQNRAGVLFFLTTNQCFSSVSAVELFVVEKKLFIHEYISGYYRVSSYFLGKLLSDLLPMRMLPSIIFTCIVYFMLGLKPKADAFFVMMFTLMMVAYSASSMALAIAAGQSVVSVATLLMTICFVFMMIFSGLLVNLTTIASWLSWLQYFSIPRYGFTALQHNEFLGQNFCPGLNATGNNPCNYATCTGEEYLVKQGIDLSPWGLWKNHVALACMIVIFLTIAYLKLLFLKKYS
Kind of data set: Inhibition of human ABCG2 expressed in MDCK2 cells assessed as reduction in Hoechst 33342 efflux pre-incubated for 30 mins before Hoechst 33342 addition and measured for 120 mins by microplate reader analysis. The format is cell-based. As to conditions: read-out: IC50; call rule not given here. The procedure, abridged: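 Compound dilutions up to 10 µM (from 10 mM DMSO stocks) pre-incubated 30 min at 37 °C. Hoechst 33342 then added from 6 µM solution. Fluorescence (ex 355/em 460 nm) read each 60 s over 120 min.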

Data set [2] addresses ABCB1 (Homo sapiens, UniProt P08183). Kind of data set: Inhibition of ABCB1 in human A2780/ADR cells assessed as reduction in calcein AM efflux at 10 uM pre-incubated for 30 mins before calcein AM addition and measured for 60 mins by microplate reader analysis relative to control. Particulars: probe calcein AM. The format is cell-based. In short, it runs like this:
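Compound at 10 µM pre-incubated 30 min at 37 °C. Calcein AM added from 3.125 µM solution. Fluorescence (ex 485/em 520 nm) read every 60 s for 60 min.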

Data set [3] in a line: Solubility in pH 7.4 Krebs-HEPES buffer assessed as compound precipitation at 10 uM after 2 hrs by UV-visible spectrophotometric analysis. In kind it is physicochemical. As to conditions: pH 7.4, 2 h. The procedure, abridged: (§1)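 10 µM test solutions prepared from DMSO stocks as for the Hoechst 33342 assay, in Krebs-HEPES pH 7.4. Absorbance at an absorption peak maximum recorded every 120 s for 2 h at room temperature by UV/visible spectrophotometer.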

For data set [4], the target named is T1, Broad substrate specificity ATP-binding cassette transporter ABCG2. Kind of data set: Inhibition of human ABCG2 expressed in baculovirus infected Sf9 cell membrane assessed as inhibition of vanadate sensitive quercetin-stimulated ATPase activity after 20 mins by colorimetric method. The procedure, abridged:
(§2)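 Cholesterol-loaded membranes from Sf9 cells infected with baculovirus carrying human wild-type ABCG2; 10 µg protein per reaction. Buffer: 40 mM MOPS-Tris pH 7.0, 50 mM KCl, 2 mM DTT, 0.5 mM EGTA-Tris, 5 mM azide, 1 mM ouabain. Started with 3.3 mM MgATP, 20 min at 37 °C, stopped with SDS. Pi measured by molybdate/ascorbate colour at 880 nm against K2HPO4 standard.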

Data set [5] has the same target. Briefly: Inhibition of human ABCG2 expressed in MDCK2 cells assessed as reduction in pheophorbide A efflux pre-incubated for 30 mins before pheophorbide A addition and measured for 120 mins by flow cytometry. As to conditions: read-out: IC50.
The target is the same in data set [6]. Kind of data set: Inhibition of human ABCG2 expressed in baculovirus infected Sf9 cell membrane assessed as inhibition of vanadate sensitive ATPase activity at 1 uM after 20 mins by colorimetric method. As to conditions: sf9, 20 min.
Data set [7] is described as follows: Cytotoxicity against MDCK2 cells expressing human ABCG2 assessed as reduction in cell viability after 72 hrs by MTT assay. The format is ADME, cell-based, Canis lupus familiaris. Particulars: dog, MDCK2 (MDCK-II) cells expressing human ABCG2. In short, it runs like this:
(§3)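 MDCK II cells retrovirally transfected with human ABCG2-GFP cDNA, and wild-type MDCK II, in DMEM with 10% FBS. Seeded at 3 x 10^3 cells/well and attached 6 h at 37 °C, 5% CO2. Compounds up to 100 µM for 72 h. Controls were 10% DMSO and medium. MTT (5 mg/ml) added for 1 h, read at 570 nm minus 690 nm. Data normalised; GI50 from variable-slope sigmoidal fit.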

Data set [8] deals with T1, Broad substrate specificity ATP-binding cassette transporter ABCG2. Briefly: Inhibition of human ABCG2 expressed in baculovirus infected Sf9 cell membrane assessed as inhibition of vanadate sensitive basal ATPase activity after 20 mins by colorimetric method. In short, it runs like this:
as §2

A short description of data set [9]: Cytotoxicity against wild-type MDCK2 cells assessed as reduction in cell viability after 72 hrs by MTT assay. The format is cell-based, Canis lupus familiaris. As to conditions: dog, wild-type MDCK2 (MDCK-II) cells. The procedure, abridged:
as §3

Data set [10] can be described thus: Ratio of GI50 for wild-type MDCK2 cells to IC50 for human ABCG2 expressed in MDCK2 cells.
For data set [11], the target named is T1, Broad substrate specificity ATP-binding cassette transporter ABCG2. Kind of data set: Reversal of human ABCG2-mediated resistance to SN-38 in human ABCG2 expressed MDCK2 cells assessed as reduction in SN-38 GI50 after 72 hrs by MTT assay.
Data set [12] deals with T2, ABCG2 (Homo sapiens, UniProt Q9UNQ0).
T2 sequence (Q9UNQ0 whole entry): T1 sequence (Q9UNQ0 whole entry)
Briefly: Ratio of IC50 for human ABCG2 expressed in baculovirus infected Sf9 cell membrane assessed as inhibition of vanadate sensitive quercetin-stimulated ATPase activity to IC50 for human ABCG2 expressed in baculovirus infected Sf9 cell membrane assessed as inhibition of vanadate sensitive basal ATPase activity. As to conditions: read-out: Ratio IC50.

Data set [13] can be described thus: Ratio of GI50 for MDCK2 cells expressing human ABCG2 to IC50 for human ABCG2 expressed in MDCK2 cells.
A short description of data set [14]: Solubility in pH 7.4 Krebs-HEPES buffer at 10 uM after 2 hrs by UV-visible spectrophotometric analysis. The format is physicochemical. Particulars: pH 7.4, 2 h. The procedure, abridged: as §1
Data set [15] is described as follows: Solubility in pH 7.4 Krebs-HEPES buffer assessed as absorbance value at 10 uM after 2 hrs by UV-visible spectrophotometric analysis relative to control. In kind it is physicochemical. Particulars: pH 7.4, 2 h. The procedure, abridged:
as §1

Chain of ABCB1 (P08183 whole entry): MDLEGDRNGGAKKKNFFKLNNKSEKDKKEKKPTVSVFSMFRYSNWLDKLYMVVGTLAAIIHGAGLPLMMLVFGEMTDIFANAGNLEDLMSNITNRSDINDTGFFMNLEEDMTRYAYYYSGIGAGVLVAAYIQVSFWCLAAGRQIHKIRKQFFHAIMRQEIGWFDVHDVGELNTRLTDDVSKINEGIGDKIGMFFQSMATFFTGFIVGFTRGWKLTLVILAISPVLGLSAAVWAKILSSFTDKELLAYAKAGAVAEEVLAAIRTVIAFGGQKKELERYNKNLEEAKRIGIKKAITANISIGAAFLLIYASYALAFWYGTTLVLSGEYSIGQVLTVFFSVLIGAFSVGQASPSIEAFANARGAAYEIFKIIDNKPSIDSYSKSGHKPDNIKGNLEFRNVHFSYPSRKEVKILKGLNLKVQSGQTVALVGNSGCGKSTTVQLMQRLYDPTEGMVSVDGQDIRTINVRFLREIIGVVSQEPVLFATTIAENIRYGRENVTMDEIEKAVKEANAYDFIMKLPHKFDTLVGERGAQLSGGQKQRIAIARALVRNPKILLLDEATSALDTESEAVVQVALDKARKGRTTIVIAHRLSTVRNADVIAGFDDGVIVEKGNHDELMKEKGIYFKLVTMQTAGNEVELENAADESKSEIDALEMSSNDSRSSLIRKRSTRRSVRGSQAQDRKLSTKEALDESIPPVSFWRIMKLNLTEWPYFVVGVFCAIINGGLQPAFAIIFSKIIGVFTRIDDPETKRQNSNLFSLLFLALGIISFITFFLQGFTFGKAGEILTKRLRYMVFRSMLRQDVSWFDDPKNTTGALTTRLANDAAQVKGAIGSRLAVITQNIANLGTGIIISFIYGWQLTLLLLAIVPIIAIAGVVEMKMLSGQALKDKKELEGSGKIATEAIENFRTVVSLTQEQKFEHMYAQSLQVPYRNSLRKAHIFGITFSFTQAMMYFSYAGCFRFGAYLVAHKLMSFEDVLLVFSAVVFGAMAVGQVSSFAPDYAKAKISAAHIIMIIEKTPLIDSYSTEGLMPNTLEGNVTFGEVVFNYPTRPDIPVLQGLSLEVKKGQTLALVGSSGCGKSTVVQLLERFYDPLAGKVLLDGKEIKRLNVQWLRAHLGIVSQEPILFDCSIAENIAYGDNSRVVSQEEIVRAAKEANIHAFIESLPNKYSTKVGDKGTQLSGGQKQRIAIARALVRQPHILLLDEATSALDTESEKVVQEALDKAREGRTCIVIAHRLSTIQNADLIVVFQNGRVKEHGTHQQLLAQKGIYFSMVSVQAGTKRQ

For `O=C(c1ccccc1)N1CCc2c([nH]c3ccccc23)C1c1ccc(C(F)(F)F)cc1` (stereo not drawn), the IC50 in [1] was greater than 10000 nM. Also, in data set [2], the inhibition at 1 h, 10 µM was less than 25%. Besides, the Activity in data set [3] is reported as 80%.
As to `O=C(c1ccccc1)N1CCc2c([nH]c3ccccc23)C1c1ccc(Cl)c(Cl)c1` (stereo not drawn), the IC50 in data set [4] was 262 nM; in [5], 365 nM; in data set [1], 328 nM; in data set [8], 31 nM. Besides, the “inhibition (INH)” value in data set [6] was “Active”. For the same compound, the GI50 at 72 h in data set [7] is 6950 nM; in data set [9], 7290 nM. Moreover, the inhibition at 1 h, 10 µM in data set [2] is less than 25%. Further, the Ratio result in data set [10] and in data set [13] was “<=20” each time. Also, the Activity entry in [11] is listed as “Dose-dependent effect”. Moreover, in data set [12], the selectivity ratio came to 8.4.
Regarding `O=C(c1ccccc1)N1CCc2c([nH]c3ccccc23)C1c1ccc(Br)cc1` (stereo not drawn), the IC50 in data set [4] was 863 nM; in data set [1], 687 nM; in data set [8], 112 nM. The “inhibition (INH)” value in data set [6] is given as “Active”. Further, the GI50 at 72 h in data set [7] stood at 20600 nM; in data set [9], 19400 nM. For the same compound, the inhibition at 1 h, 10 µM in data set [2] was less than 25%. Besides, the Ratio in data set [10] and in [13] was 20 - 30 throughout. For the same compound, the Activity entry in [11] is “Dose-dependent effect”. Further, in data set [12], the selectivity ratio is 7.7.
In the case of `COc1ccc(C(=O)N2CCc3c([nH]c4ccccc34)C2c2ccc(Cl)c(Cl)c2)cc1` (stereo not drawn), the IC50 is 285 nM in [4], 237 nM in data set [5], 233 nM in [1] and 26 nM in [8]. Also, in data set [14], the solubility entry is on record as “Soluble”. Moreover, the “inhibition (INH)” value in [6] is “Active”. Besides, the values for the GI50 at 72 h in data set [7] and in [9] were 4670 nM and 4830 nM, respectively. The inhibition at 1 h, 10 µM in [2] is less than 25%. Also, the Ratio result in [10] and in [13] was “<=20” each time. Besides, the Activity entry in data set [11] is given as “Dose-dependent effect”. Besides, in data set [12], the selectivity ratio turned out to be 11.
`O=C(c1ccccc1)N1CCc2c([nH]c3ccccc23)C1c1ccccc1Br` (stereo not drawn): the IC50 in [1] was greater than 10000 nM. In addition, the inhibition at 1 h, 10 µM in data set [2] was less than 25%. In addition, the Activity in data set [15] worked out at 40%.
Regarding `COc1ccc2[nH]c3c(c2c1)CCN(C(=O)c1ccccc1)C3c1ccc(Cl)c(Cl)c1` (stereo not drawn), the IC50 is 299 nM in data set [4], 382 nM in [1] and 29 nM in data set [8]. For the same compound, the “inhibition (INH)” value in [6] is “Active”. The GI50 at 72 h came to 4170 nM in data set [7] and 5270 nM in data set [9]. Besides, the inhibition at 1 h, 10 µM in data set [2] is less than 25%. The Ratio result in [10] and in data set [13] was “<=20” each time. Besides, in data set [11], the Activity entry was “Dose-dependent effect”. For the same compound, the selectivity ratio in data set [12] worked out at 10.4.
For the compound `O=C(c1ccccc1)N1CCc2c([nH]c3ccccc23)C1c1cccc([N+](=O)[O-])c1` (stereo not drawn), the IC50 in data set [1] was greater than 10000 nM. Moreover, the inhibition at 1 h, 10 µM in data set [2] is less than 25%. Moreover, in [3], the Activity came out at 80%.
For the compound `O=C(c1ccccc1)N1CCc2c([nH]c3ccccc23)C1c1ccccc1Cl` (stereo not drawn), the IC50 in data set [1] is greater than 10000 nM. In data set [2], the inhibition at 1 h, 10 µM is less than 25%. Besides, in data set [15], the Activity is given as 40%.
As to `O=C(c1ccccc1)N1CCc2c([nH]c3ccccc23)C1c1ccc(Cl)cc1` (stereo not drawn), the IC50 in [4] amounted to 560 nM; in data set [5] it was 784 nM; in data set [1], 741 nM; in data set [8], 60 nM. In addition, the “inhibition (INH)” value in data set [6] is “Active”. Further, the GI50 at 72 h amounted to 18100 nM in [7] and 16400 nM in data set [9]. Besides, the inhibition at 1 h, 10 µM in [2] was less than 25%. Further, the Ratio in data set [10] and in data set [13] was 20 - 30 in each case. Moreover, the Activity result in data set [11] is given as “Dose-dependent effect”. Further, the selectivity ratio in data set [12] is 9.3.
Regarding `COc1cccc(C(=O)N2CCc3c([nH]c4ccccc34)C2c2ccc(Cl)c(Cl)c2)c1` (stereo not drawn), the IC50 in data set [4] turned out to be 262 nM; in data set [5], 206 nM; in [1], 238 nM; in data set [8] it was 38 nM. Besides, the “inhibition (INH)” value in data set [6] was “Active”. Also, the GI50 at 72 h turned out to be 5820 nM in [7] and 6550 nM in [9]. The inhibition at 1 h, 10 µM in data set [2] is less than 25%. Also, the Ratio result in [10] and in data set [13] was “<=20” throughout. Also, the Activity entry in data set [11] is “Dose-dependent effect”. Moreover, the selectivity ratio in data set [12] was 7.
